Results from article PMC5647210 (Cancer immunology, immunotherapy : CII, 2017).

What was measured:
[1] = system: HCV1406 TCR; experiment: Surface plasmon resonance TCR-pMHC binding; conditions: authors' ranges based on SPR KD
[2] = system: HLA-A2; conditions: thermal denaturation of peptide-HLA-A2 complexes; cited from earlier work
[3] = system: HCV1406 TCR-transduced T-cells; experiment: Degranulation CD107a assay; assay type: cell-based, human; conditions: T2 cells pulsed with 10 μg/mL peptide, 1:1 co-culture, flow cytometry
[4] = system: HCV1406 TCR-transduced T-cells; experiment: IFNγ release at high, intermediate and low antigen density; assay type: cell-based, human; conditions: peptide-loaded HepG2 cells, 18 hr, ELISA
Summary of the method: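 Normal-donor PBL transduced with HCV1406 TCR, CD34-enriched and split into CD4+/CD8+ by immunomagnetic selection. HepG2 targets either peptide-pulsed for 2 h or transduced with NS3:1406–1415 minigene–GFP vectors and sorted for high uniform GFP. Co-culture 1:1, 37 °C, 18 h. IFNγ from 1x105 T-cells measured by ELISA in triplicate (mean, SD). CD4+ vs CD8+ compared by unequal-variance two-sample t-tests.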

| Sequence | affinity category of TCR-pMHC interaction compared to WT [1] | Tm of peptide-HLA-A2 [2] [°C] | degranulation (surface CD107a) of CD4^+ TCR-transduced T-cells [3] | IFNγ secretion by CD8^+ T-cells, intermediate antigen density [4] |
| --- | --- | --- | --- | --- |
| KLLALGINAV [V1408L] | moderate affinity | 61 | – | – |
| KLTALGINAV [V1408T] | moderate affinity | 69 | blunted compared to WT, I1412L, and V1408L | – |
| KLVALGINAV [WT] | – | 64 | – | strong recognition |
| KLVALGLNAV [I1412L] | moderate affinity | – | – | – |
| KLVALGNNAV [I1412N] | low affinity | 59 | – | – |
| KLVALGVNAV [I1412V] | moderate affinity | – | blunted compared to WT, I1412L, and V1408L | – |
